Assay results from ChEMBL document CHEMBL5500359, “Identification of a new bisindolinone arresting IGROV1 cells proliferation” (Eur J Med Chem, 2024).

Legend:
Assay type in all cases: functional
Melanoma cell line = assay: Cytotoxicity against human Melanoma cells incubated for 48 hrs by SRB assay
In short: (§1)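 NCI-60 five-concentration screen: lines seeded 5×10^3–4×10^4 cells/well depending on line; compound diluted in fresh medium at scalar concentrations 0–100 or 0–1000 μM; 48 h exposure, in situ fixation, sulforhodamine B protein staining, optical density read; GI50, TGI and LC50 per NCI procedures; panel mean = mean graph midpoint.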

NSCLC = assay: Cytotoxicity against human NSCLC cells incubated for 48 hrs by SRB assay; in short: as §1
Prostatic carcinoma cell = assay: Cytotoxicity against human Prostate carcinoma cells incubated for 48 hrs by SRB assay; in short: as §1

Row | SMILES | LC50 (Melanoma cell line) [µM] | LC50 (NSCLC) [µM] | LC50 (Prostatic carcinoma cell) [µM]
1 | COc1ccc2c(c1)/C(=C\c1cc(C(C)(C)C)cc(/C=C3/C(=O)N(C)c4ccc(OC)cc43)c1O)C(=O)N2C | 9.55 | 31.6 | 67.6
2 | O=C1Nc2cccc(F)c2/C1=C\c1cccc(/C=C2/C(=O)Nc3cccc(F)c32)c1 | 9.33 | 33.1 | 18.6
3 | CC(C)(C)c1cc(/C=C2/C(=O)Nc3ccc(F)cc32)c(O)c(/C=C2/C(=O)Nc3ccc(F)cc32)c1 | 33.9 | 47.9 | 4.74
4 | CC(C)(C)c1cc(/C=C2/C(=O)Nc3cccc(F)c32)c(O)c(/C=C2/C(=O)Nc3cccc(F)c32)c1 | 13.2 | 15.8 | 36.3
5 | COc1ccc2[nH]c(Cl)c(/C=C3/C(=O)N(C)c4cc5c(cc43)/C(=C\c3c(Cl)[nH]c4ccc(OC)cc34)C(=O)N5C)c2c1 | 12.9 | 24.6 | 7.94
6 | CC(C)(C)c1cc(/C=C2/C(=O)Nc3cc(Cl)ccc32)c(O)c(/C=C2/C(=O)Nc3cc(Cl)ccc32)c1 | 30.9 | 47.9 | 38
7 | Cc1cc2c(cc1O)/C(=C\c1cc(C(C)(C)C)cc(C=O)c1O)C(=O)N2 | 37.1 | 51.3 | 57.5
8 | COc1cc2c(cc1C)NC(=O)/C2=C/c1ccc2ccc3ccc(/C=C4/C(=O)Nc5cc(C)c(OC)cc54)nc3c2n1 | 55 | 52.5 | –
9 | COc1cc2c(/C=C3/C(=O)N(C)c4cc5c(cc43)/C(=C\c3c(Cl)[nH]c4cc(C)c(OC)cc34)C(=O)N5C)c(Cl)[nH]c2cc1C | 22.4 | 51.3 | 20.4
10 | O=C1Nc2cc(Cl)ccc2/C1=C\c1cccc(/C=C2/C(=O)Nc3cc(Cl)ccc32)c1 | 19.5 | 45.7 | 28.2
11 | COc1ccc2c(c1)/C(=C\c1ccc3ccc4ccc(/C=C5/C(=O)N(C)c6ccc(OC)cc65)nc4c3n1)C(=O)N2C | 30.2 | 85.1 | 56.2
12 | O=C1Nc2ccc(Cl)cc2/C1=C\c1ccc2ccc3ccc(/C=C4/C(=O)Nc5ccc(Cl)cc54)nc3c2n1 | 51.3 | 52.5 | –
13 | COc1cc2c(c(OC)c1OC)C(=Cc1cc(C(C)(C)C)cc(/C=C3\C(=O)Nc4cc(OC)c(OC)c(OC)c43)c1O)C(=O)N2 | 8.13 | 14.8 | 12.6
